The nature of series [1]: Dissociation constant, pKa of the compound. Type of series: physicochemical.
The target of series [2] is T1, Lysine-specific demethylase 4C (Homo sapiens, UniProt Q9H3R0).
T1 sequence (Q9H3R0 whole entry): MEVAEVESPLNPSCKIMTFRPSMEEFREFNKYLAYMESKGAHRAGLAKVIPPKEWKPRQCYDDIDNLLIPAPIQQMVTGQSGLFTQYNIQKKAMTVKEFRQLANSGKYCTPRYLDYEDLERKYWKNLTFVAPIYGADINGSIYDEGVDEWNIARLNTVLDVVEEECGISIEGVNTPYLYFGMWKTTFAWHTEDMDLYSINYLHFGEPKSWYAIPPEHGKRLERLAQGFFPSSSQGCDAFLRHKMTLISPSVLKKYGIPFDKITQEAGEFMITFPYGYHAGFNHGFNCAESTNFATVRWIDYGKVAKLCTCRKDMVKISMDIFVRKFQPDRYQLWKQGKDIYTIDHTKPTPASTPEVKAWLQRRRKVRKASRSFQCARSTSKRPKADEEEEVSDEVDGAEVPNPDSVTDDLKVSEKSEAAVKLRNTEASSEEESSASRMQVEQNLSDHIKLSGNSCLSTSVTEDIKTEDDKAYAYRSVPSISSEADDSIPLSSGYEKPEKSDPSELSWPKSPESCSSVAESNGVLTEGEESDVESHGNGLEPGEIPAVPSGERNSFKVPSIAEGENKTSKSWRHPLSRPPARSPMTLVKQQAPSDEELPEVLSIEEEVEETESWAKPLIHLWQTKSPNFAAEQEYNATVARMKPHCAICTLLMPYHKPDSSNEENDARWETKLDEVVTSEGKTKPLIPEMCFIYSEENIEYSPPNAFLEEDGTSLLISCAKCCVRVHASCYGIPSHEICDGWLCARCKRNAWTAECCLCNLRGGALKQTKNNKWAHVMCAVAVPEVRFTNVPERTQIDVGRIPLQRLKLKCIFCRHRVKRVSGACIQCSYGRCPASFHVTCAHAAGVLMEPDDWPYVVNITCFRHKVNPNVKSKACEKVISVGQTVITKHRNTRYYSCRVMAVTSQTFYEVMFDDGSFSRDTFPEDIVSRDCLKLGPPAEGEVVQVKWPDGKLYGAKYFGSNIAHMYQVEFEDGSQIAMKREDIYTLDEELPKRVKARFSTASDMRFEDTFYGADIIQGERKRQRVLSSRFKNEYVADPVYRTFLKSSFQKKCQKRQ
The series can be described thus: Inhibition of N-terminal his-tagged human KDM4C expressed in Escherichia coli BL21(DE3) using trimethylated peptide substrate by RFMS assay.

Series [3] addresses T1, Lysine-specific demethylase 4C. As to the kind of experiment: Inhibition of N-terminal HALO-tagged full-length human KDM4C transfected in U2OS cells assessed as inhibition of H3K9Me3 demethylation for 24 hrs.
Series [4] deals with T2, Lysine-specific demethylase 4A (Homo sapiens, UniProt O75164).
T2 sequence (O75164 whole entry): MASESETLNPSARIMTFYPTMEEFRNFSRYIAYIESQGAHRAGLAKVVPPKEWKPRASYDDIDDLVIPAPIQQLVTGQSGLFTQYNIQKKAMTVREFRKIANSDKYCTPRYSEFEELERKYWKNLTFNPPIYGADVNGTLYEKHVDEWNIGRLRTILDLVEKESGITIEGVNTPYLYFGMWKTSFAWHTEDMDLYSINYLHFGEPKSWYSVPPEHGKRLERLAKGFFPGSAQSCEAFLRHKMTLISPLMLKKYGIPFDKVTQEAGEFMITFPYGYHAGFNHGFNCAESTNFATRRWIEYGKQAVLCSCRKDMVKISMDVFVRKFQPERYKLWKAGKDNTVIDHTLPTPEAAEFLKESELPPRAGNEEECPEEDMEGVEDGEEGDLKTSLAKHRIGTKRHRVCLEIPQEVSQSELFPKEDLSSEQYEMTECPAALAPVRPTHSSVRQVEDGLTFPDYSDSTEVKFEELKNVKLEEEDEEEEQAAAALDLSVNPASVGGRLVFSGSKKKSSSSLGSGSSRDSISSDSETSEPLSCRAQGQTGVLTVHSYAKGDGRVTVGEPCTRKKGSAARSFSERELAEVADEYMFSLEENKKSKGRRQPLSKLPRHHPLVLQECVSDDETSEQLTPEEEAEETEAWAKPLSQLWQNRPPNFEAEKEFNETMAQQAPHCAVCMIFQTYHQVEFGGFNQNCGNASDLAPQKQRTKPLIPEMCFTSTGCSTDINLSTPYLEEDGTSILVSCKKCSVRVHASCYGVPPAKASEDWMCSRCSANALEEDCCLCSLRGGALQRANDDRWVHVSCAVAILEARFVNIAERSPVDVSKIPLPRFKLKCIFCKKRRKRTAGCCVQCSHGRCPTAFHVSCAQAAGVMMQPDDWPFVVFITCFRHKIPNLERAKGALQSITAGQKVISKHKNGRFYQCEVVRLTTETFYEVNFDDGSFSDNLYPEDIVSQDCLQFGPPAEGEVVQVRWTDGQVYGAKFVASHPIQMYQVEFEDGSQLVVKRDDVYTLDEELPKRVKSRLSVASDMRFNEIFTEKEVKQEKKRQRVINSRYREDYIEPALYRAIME
As to the kind of experiment: Inhibition of KDM4A (unknown origin) by RFMS assay.

The target of series [5] is Lysine-specific demethylase 6B (Homo sapiens, UniProt O15054). As to the kind of experiment: Inhibition of KDM6B (unknown origin) by RFMS assay.
Chain of Lysine-specific demethylase 6B (O15054 whole entry): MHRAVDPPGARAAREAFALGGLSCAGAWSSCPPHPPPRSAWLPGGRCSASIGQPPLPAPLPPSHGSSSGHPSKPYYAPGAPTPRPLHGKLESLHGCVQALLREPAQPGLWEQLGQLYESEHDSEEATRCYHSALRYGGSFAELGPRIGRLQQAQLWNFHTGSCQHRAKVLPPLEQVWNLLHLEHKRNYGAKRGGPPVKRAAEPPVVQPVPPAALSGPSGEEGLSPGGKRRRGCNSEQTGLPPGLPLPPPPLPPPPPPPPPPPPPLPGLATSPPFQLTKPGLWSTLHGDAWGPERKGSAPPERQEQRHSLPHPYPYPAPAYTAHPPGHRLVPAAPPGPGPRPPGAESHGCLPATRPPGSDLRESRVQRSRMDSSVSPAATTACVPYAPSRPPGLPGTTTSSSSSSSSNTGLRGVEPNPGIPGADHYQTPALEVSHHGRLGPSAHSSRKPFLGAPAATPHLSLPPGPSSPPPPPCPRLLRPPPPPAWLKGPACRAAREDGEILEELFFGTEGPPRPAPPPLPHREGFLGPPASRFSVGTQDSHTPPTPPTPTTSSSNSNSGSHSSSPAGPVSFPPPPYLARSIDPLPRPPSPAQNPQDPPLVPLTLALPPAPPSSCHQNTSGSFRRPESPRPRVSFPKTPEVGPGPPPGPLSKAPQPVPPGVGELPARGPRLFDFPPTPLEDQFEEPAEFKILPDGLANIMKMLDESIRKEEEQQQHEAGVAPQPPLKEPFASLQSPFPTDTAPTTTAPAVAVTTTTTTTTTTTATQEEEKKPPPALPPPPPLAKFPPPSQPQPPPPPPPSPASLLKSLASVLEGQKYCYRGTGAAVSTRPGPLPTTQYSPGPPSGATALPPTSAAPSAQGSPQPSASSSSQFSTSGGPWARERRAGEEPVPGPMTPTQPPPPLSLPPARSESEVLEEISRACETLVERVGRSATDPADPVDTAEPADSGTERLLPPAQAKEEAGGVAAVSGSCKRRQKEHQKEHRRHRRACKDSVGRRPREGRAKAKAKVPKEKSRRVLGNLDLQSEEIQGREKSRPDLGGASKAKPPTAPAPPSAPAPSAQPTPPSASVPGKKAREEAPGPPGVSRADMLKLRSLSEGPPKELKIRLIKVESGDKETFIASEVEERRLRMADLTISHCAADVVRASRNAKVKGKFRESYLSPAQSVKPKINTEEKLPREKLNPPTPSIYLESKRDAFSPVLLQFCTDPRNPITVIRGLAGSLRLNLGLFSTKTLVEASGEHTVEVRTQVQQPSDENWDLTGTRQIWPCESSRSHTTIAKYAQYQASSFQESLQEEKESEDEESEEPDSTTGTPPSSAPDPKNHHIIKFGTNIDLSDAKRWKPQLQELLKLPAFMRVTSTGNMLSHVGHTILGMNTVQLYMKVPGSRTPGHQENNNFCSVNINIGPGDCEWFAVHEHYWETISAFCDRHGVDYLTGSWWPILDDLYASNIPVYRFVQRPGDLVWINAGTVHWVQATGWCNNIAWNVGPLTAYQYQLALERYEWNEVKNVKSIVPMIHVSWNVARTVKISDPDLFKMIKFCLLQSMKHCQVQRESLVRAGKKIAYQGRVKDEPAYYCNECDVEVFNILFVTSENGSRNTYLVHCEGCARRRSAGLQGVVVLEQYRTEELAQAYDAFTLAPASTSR
Series [6] can be described thus: physchem. The conditions noted are these: buffer, pH 7.4.
Series [7] concerns the target Prolyl hydroxylase EGLN3 (Homo sapiens, UniProt Q9H6Z9). As to the kind of experiment: Inhibition of full-length EGLN3 (unknown origin) expressed in Escherichia coli BL21(DE3) cells by HTRF assay. A general note: In TR-FRET formats the signal depends on donor and acceptor labels being close together.
Series [8] concerns the target T3, Lysine-specific demethylase 4D (Homo sapiens, UniProt Q6B0I6).
T3 sequence (Q6B0I6 whole entry): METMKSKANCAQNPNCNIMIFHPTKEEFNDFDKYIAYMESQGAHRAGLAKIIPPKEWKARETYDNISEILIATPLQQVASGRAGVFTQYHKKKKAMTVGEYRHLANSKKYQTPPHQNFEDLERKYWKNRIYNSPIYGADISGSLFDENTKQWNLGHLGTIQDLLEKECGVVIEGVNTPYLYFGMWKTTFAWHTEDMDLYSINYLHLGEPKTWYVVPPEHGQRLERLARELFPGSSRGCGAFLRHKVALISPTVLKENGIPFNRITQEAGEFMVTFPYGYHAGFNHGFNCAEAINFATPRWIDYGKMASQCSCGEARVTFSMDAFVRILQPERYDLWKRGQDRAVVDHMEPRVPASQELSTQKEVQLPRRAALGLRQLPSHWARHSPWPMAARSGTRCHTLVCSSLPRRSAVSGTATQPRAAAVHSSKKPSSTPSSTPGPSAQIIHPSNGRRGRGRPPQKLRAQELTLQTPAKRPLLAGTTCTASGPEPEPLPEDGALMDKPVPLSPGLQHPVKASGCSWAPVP
The series can be described thus: Inhibition of KDM4D (unknown origin) by RFMS assay.

Series [9] addresses T4, Lysine-specific demethylase 5C (Homo sapiens, UniProt P41229). As to the kind of experiment: Inhibition of KDM5C catalytic domain (1 -764 aa) (unknown origin) expressed in Sf9 cells using H3K4Me3 peptide as substrate by RFMS assay.
In series [10] the target is T4, Lysine-specific demethylase 5C. As to the kind of experiment: Inhibition of human KDM5C transfected in U2OS cells assessed as inhibition of […] demethylation for 24 hrs. It is filed as cell-based. The gist of the method:
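High-content cell imaging assay in U2OS cells overexpressing KDM5C, the same cell type as the KDM4C cellular mechanistic assay. Cellular potency reported as pIC50.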

Series [11] concerns the target T5, Lysine-specific demethylase 4E (Homo sapiens, UniProt B2RXH2).
T5 sequence (B2RXH2 whole entry): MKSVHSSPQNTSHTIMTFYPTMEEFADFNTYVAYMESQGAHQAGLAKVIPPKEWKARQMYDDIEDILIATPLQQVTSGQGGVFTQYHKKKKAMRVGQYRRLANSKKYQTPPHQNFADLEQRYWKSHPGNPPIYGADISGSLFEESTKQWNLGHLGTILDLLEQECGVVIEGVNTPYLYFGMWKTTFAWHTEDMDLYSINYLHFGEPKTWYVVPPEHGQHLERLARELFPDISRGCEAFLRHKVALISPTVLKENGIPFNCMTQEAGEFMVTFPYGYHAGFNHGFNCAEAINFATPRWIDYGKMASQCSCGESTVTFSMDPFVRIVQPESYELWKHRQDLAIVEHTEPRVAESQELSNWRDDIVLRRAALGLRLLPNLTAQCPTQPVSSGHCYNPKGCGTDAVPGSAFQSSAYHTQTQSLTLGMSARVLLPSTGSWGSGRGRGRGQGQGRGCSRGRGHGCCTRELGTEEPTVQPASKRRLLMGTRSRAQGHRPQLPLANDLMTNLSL
The series can be described thus: Inhibition of KDM4E (unknown origin) by RFMS assay.

The target in series [12] is T1, Lysine-specific demethylase 4C. As to the kind of experiment: Inhibition of N-terminal his-tagged full-length human KDM4C transfected in U2OS cells assessed as inhibition of H3K9Me3 demethylation for 24 hrs. It is filed as cell-based.

A value given as a limit tells only on which side of the number the result lay.

T4 sequence (P41229 whole entry, the tested form may be a part): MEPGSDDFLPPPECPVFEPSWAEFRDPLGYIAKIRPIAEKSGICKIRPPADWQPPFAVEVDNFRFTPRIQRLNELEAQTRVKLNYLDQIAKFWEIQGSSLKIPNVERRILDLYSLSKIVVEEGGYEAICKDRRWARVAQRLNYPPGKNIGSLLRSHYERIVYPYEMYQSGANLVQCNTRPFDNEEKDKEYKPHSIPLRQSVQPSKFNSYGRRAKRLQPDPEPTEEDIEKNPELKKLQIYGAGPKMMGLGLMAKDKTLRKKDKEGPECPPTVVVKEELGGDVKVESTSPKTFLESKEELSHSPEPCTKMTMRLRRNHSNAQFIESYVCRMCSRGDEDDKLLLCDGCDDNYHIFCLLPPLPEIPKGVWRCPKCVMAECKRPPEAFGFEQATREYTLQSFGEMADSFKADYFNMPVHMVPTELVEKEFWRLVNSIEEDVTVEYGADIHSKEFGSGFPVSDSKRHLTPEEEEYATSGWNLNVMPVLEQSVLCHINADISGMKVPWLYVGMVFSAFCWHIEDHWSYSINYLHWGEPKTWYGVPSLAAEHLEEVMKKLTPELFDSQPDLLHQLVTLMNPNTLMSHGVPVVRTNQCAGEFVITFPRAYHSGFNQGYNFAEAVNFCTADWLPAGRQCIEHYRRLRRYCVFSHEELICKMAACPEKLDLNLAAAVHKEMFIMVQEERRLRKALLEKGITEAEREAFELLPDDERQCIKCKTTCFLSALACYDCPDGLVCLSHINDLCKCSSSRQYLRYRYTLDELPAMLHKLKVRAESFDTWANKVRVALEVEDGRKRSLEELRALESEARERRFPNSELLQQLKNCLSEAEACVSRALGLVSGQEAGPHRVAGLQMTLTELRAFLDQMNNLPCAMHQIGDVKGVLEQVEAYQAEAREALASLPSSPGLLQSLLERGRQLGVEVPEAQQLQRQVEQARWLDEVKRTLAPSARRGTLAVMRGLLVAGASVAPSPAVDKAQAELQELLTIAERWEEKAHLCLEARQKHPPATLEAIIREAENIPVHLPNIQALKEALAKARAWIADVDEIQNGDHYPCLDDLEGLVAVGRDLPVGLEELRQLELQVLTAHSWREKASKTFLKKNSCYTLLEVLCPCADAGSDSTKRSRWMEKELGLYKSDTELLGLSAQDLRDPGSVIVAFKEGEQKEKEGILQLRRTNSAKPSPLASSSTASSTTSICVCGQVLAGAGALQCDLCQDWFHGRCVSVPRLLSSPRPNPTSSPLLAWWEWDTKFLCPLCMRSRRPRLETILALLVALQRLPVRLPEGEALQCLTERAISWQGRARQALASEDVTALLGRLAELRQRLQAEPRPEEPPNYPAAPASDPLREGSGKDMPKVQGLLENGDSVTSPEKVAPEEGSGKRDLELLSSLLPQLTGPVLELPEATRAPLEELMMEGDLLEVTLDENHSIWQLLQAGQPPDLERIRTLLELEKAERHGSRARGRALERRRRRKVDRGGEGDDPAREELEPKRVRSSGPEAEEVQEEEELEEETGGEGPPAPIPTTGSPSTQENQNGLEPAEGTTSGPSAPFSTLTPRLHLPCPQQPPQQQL
Chain of Prolyl hydroxylase EGLN3 (Q9H6Z9 whole entry): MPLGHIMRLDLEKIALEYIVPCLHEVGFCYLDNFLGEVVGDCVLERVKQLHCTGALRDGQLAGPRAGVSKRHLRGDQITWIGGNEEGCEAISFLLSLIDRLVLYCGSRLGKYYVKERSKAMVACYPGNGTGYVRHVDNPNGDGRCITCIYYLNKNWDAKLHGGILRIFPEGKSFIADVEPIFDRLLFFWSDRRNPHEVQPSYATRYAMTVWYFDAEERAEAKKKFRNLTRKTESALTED

For orientation: pKa means the negative logarithm of the acid dissociation constant. Low values mean a stronger acid or weaker base, high ones a weaker acid or stronger base. In [1], `CCNc1nc2cnccc2c(=O)[nH]1` came in with a pKa of 8.6. Moreover, in [2], the IC50 was 3.16 µM.

On to `CCCc1nc2cnccc2c(=O)[nH]1`, for which, in series [1], the pKa came to 8.8. Moreover, in [2], the IC50 is 12.6 µM.

One may read the logD as lipophilicity at a set pH, counting ionised and neutral species. Higher therefore signals a more lipophilic compound. With `O=c1[nH]c(Oc2cnn(C3CCCC3)c2)nc2cnccc12`, the IC50 is 2 µM in series [3]; 0.794 µM in series [4]; above 100 µM in series [5]; above 100 µM in series [7]; 0.501 µM in series [8]; 0.631 µM in series [2]. For the same molecule, the IC50 in series [9] is 0.126 µM; in [10] (read-out: IC50) it was 2.5 µM; in series [10] (read-out: pIC50 (converted)) it was 5.01 µM; in series [11], 0.398 µM. The logD in series [6] came to 1.7.

Turning to `CCOc1nc2cnccc2c(=O)[nH]1`, the pKa in series [1] was found to be 7.5. In addition, the IC50 in [12] is 63.1 µM; in series [2], 1 µM.

As for `O=c1[nH]c(Oc2ccc(Cl)c(O)c2)nc2cnccc12`, the IC50 in series [3] is 2 µM; in series [4], 0.398 µM; in series [5] it was above 100 µM; in series [7] it was above 100 µM; in series [8] it was 0.316 µM; in [2], 0.398 µM. Moreover, the IC50 was 0.2 µM in series [9], 31.6 µM in series [10] (read-out: pIC50 (converted)) and 0.126 µM in [11]. Further, the logD in series [6] came to 1.1.

Consider `CCSc1nc2cnccc2c(=O)[nH]1`, for which the pKa in series [1] turned out to be 6.8. The IC50 in series [12] is above 100 µM; in series [2] it was 0.794 µM.

Take `O=c1[nH]c(Oc2cnn(Cc3ccccc3)c2)nc2cnccc12`: the IC50 in [3] is 2 µM; in [4] it was 0.631 µM; in series [5] it was above 100 µM; in [7], above 100 µM; in series [12], 5.01 µM; in series [8] it was 0.398 µM. The IC50 was 0.501 µM in series [2], 0.0631 µM in series [9], 3.98 µM in series [10] (read-out: pIC50 (converted)) and 0.501 µM in [11]. Besides, the logD in series [6] was determined as 1.8.

Regarding `O=c1[nH]c(Oc2cnn(CC3CCCCC3)c2)nc2cnccc12`, the IC50 is 2 µM in series [3]; 0.631 µM in series [4]; above 100 µM in [5]; above 100 µM in series [7]; 5.01 µM in series [12]; 0.398 µM in series [8]. Also, the IC50 in [2] was 0.631 µM; in series [9] it was 0.0794 µM; in [10] (read-out: IC50) it was 2.5 µM; in series [11], 0.501 µM. This molecule also returned a logD in [6] of 2.9.

These data come from ChEMBL document CHEMBL3769320, “Cell Penetrant Inhibitors of the KDM4 and KDM5 Families of Histone Lysine Demethylases. 2. Pyrido[3,4-d]pyrimidin-4(3H)-one Derivatives” (J Med Chem, 2016).
